Experimental data reported in ChEMBL document CHEMBL1142312, “Anti-Plasmodium activity of tetrazolium salts” (Bioorg Med Chem, 2008).
pIC50: −log10 of the molar value.

Legend:
[1] = system: Plasmodium falciparum; experiment: Antimalarial activity against Plasmodium falciparum in LDH reporter assay; format: functional, organism-based; settings: Plasmodium falciparum
Method in brief: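 P. falciparum line ItG cultured in O+ human erythrocytes in RPMI-1640 with 10% human serum and 50 μM hypoxanthine. Twofold serial dilutions from 10 mg/mL DMSO stock, 2% hematocrit, 2% parasitemia. Incubated 72 h at 37 °C under 95% N2/3% CO2/2% O2. Parasite LDH assay read at 650 nm after 1 h. IC50 by non-linear regression, mean ± SE of four determinations.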

[2] = Toxicity in CHO cells; format: cell-based, Cricetulus griseus; settings: Chinese hamster (Cricetulus griseus), CHO cells
Method in brief: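 CHO cells grown to 50% confluency in RPMI-1640 with 10% fetal calf serum, 25 mM Hepes and gentamicin. Serial dilutions made from a 10 mg/mL DMSO stock; DMSO-only controls. After 48 h, MTT (10 mg/mL in medium) added for 1 h, then DMSO added and absorbance read at 650 nm. IC50 by non-linear regression of dose–response; mean ± SE of four determinations.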

[3] = Ratio of IC50 for CHO cells to IC50 for Plasmodium falciparum; format: functional

Row | SMILES | pIC50 [1] | pIC50 [2] | Ratio IC50 [3]
1 | CC(C)c1nn(-c2ccccc2)[n+](-c2ccccc2)n1.[Br-] | 3.99 | 3.42 | 3.7
2 | Clc1cccc(-[n+]2nc(-c3ccccc3)nn2-c2ccccc2)c1.[Cl-] | 6.08 | 5.20 | 7.5
3 | COc1cc(-c2ccc(-n3nc(-c4ccc([N+](=O)[O-])cc4)n[n+]3-c3ccc([N+](=O)[O-])cc3)c(OC)c2)ccc1-n1nc(-c2ccc([N+](=O)[O-])cc2)n[n+]1-c1ccc([N+](=O)[O-])cc1 |  | 5.89 | 
4 | COc1ccc(-n2nc(-c3ccc(-c4ccccc4)cc3)n[n+]2-c2ccc(F)cc2)cc1.[Cl-] | 5.77 | 4.72 | 11.2
5 | [Cl-].c1ccc(-c2nn(-c3ccccc3)[n+](-c3ccccc3)n2)cc1 [TETRAZOLIUM RED] | 6.52 | 4.15 | 236.7
6 | CCCCCCCCCCCOc1cccc(-c2nn(-c3ccccc3)[n+](-c3ccccc3)n2)c1.[Cl-] | 5.60 | 5.30 | 2
7 | CCCCCCc1nn(-c2ccccc2)[n+](-c2ccccc2)n1.[Br-] | 5.47 | 4.68 | 6.2
8 | [Cl-].c1ccc(-c2ccc(-n3nc(-c4cccc5ccccc45)n[n+]3-c3ccccc3)cc2)cc1 | 5.54 | 5.05 | 3.1
9 | COc1ccc(-c2nn(-c3ccccc3)[n+](-c3ccc([N+](=O)[O-])cc3)n2)cc1.[Cl-] | 5.43 | 5.22 | 1.6
10 | Fc1cccc(-[n+]2nc(-c3ccccc3)nn2-c2ccccc2)c1.[Cl-] | 5.66 | 4.44 | 16.4
11 | O=[N+]([O-])c1ccc(-n2nc(-c3ccccc3)n[n+]2-c2ccc(I)cc2)cc1.[Cl-] [IODONITROTETRAZOLIUM CHLORIDE] | 4.09 | 4.31 | 0.6
12 | O=[N+]([O-])c1ccc(-[n+]2nc(-c3ccc(OCc4ccccc4)cc3)nn2-c2ccccc2)cc1.[Cl-] | 5.05 | 5.36 | 0.5
13 | COc1cc(-c2nn(-c3ccccc3)[n+](-c3ccc(Cl)cc3)n2)ccc1OCc1ccccc1.[Cl-] | 5.42 | 4.49 | 8.4
14 | COc1cc(-c2ccc(-n3nc(-c4ccccc4)n[n+]3-c3ccccc3)c(OC)c2)ccc1-n1nc(-c2ccccc2)n[n+]1-c1ccccc1 [TETRAZOLIUM BLUE CHLORIDE] | 5.42 | < 4.00 | 
15 | Clc1ccc(-[n+]2nc(-c3ccc(OCc4ccccc4)cc3)nn2-c2ccccc2)cc1.[Cl-] | 5.94 | 5.34 | 4
16 | [Cl-].c1ccc(-n2nc(C3CCCCC3)n[n+]2-c2ccccc2)cc1 | 5.21 | 4.60 | 4
17 | O=[N+]([O-])c1ccc(-c2nn(-c3ccccc3)[n+](-c3ccccc3)n2)cc1.[Cl-] | 4.85 | 4.51 | 2.2
18 | Fc1ccc(-[n+]2nc(-c3ccccc3)nn2-c2ccccc2)cc1.[Cl-] | 6.03 | 4.41 | 41.9
19 | Clc1cccc(-n2nc(-c3ccc(OCc4ccccc4)cc3)n[n+]2-c2cccc(Cl)c2)c1.[Cl-] | 5.89 | 4.68 | 16.2
20 | COc1cc(-c2nn(-c3ccccc3)[n+](-c3ccc([N+](=O)[O-])cc3)n2)cc(OC)c1OC(C)=O.[Cl-] | 5.14 | 4.72 | 2.6
21 | COc1cc(-c2nn(-c3ccccc3)[n+](-c3ccccc3F)n2)ccc1OCc1ccccc1.[Cl-] | 5.66 | 5.57 | 1.2
22 | CCCCCCCCCCCOc1ccc(-c2nn(-c3ccccc3)[n+](-c3ccccc3)n2)cc1.[Cl-] | 5.40 | 6.40 | 0.1
23 | O=[N+]([O-])c1ccc(-[n+]2nc(-c3ccc(Br)cc3)nn2-c2ccccc2)cc1.[Cl-] | 5.00 | 5.15 | 0.7
24 | COc1cc(-c2nn(-c3ccccc3)[n+](-c3cccc(F)c3)n2)ccc1OCc1ccccc1.[Cl-] | 5.49 | 5.19 | 2

More lines, in order of rising pIC50 [1], values ahead:

Row | pIC50 [1] | SMILES | pIC50 [2] | Ratio IC50 [3]
25 | 6.08 | Fc1ccc(-[n+]2nc(-c3cccc4ccccc34)nn2-c2ccccc2)cc1.[Cl-] | 4.49 | 38.6
26 | 6.09 | Fc1ccc(-[n+]2nc(-c3ccc(-c4ccccc4)cc3)nn2-c2ccccc2)cc1.[Cl-] | 5.39 | 5.1
27 | 6.16 | COc1cc(-c2nn(-c3ccccc3)[n+](-c3cccc(Cl)c3)n2)ccc1OCc1ccccc1.[Cl-] | 5.10 | 11.6
28 | 6.20 | Clc1ccc(-[n+]2nc(-c3ccccc3)nn2-c2ccccc2)cc1.[Cl-] | 4.41 | 61.9
29 | 6.22 | Brc1cccc(-[n+]2nc(-c3ccccc3)nn2-c2ccccc2)c1.[Cl-] | 5.19 | 10.7
30 | 6.30 | Clc1cccc(-n2nc(-c3ccccc3)n[n+]2-c2cccc(Cl)c2)c1.[Cl-] | 4.44 | 72
31 | 6.33 | Fc1ccc(-[n+]2nc(-c3ccc(OCc4ccccc4)cc3)nn2-c2ccccc2)cc1.[Cl-] | 4.80 | 34
32 | 6.34 | Clc1cccc(-c2nn(-c3ccccc3)[n+](-c3ccccc3)n2)c1.[Cl-] | 4.37 | 93.5
33 | 6.37 | COc1ccc(-[n+]2nc(-c3ccc(-c4ccccc4)cc3)nn2-c2ccccc2)cc1.[Cl-] | 4.72 | 44.2
34 | 6.38 | Fc1cccc(-[n+]2nc(-c3ccc(OCc4ccccc4)cc3)nn2-c2ccccc2)c1.[Cl-] | 5.37 | 10.2
35 | 6.39 | Clc1ccc(-[n+]2nc(-c3ccc(-c4ccccc4)cc3)nn2-c2ccccc2)cc1.[Cl-] | 4.80 | 39
36 | 6.39 | Clc1cccc(-c2nn(-c3ccc(OCc4ccccc4)cc3)[n+](-c3ccccc3)n2)c1.[Cl-] | 4.42 | 92.7
37 | 6.40 | Brc1cccc(-[n+]2nc(-c3ccc(OCc4ccccc4)cc3)nn2-c2ccccc2)c1.[Cl-] | 5.09 | 20.3
38 | 6.40 | COc1ccc(-n2nc(-c3ccc(-c4ccccc4)cc3)n[n+]2-c2ccc(Cl)cc2)cc1.[Cl-] | 4.92 | 30
39 | 6.41 | Fc1ccccc1-[n+]1nc(-c2ccccc2)nn1-c1ccccc1.[Cl-] | 4.36 | 112.8
40 | 6.44 | Fc1ccccc1-[n+]1nc(-c2ccc(-c3ccccc3)cc2)nn1-c1ccccc1.[Cl-] | 5.10 | 22.2

Row | pIC50 [1] | SMILES | pIC50 [2] | Ratio IC50 [3]
41 | 6.46 | [Cl-].[Cl-].c1ccc(-c2nn(-c3ccccc3)[n+](-c3ccc(-c4ccc(-[n+]5nc(-c6ccccc6)nn5-c5ccccc5)cc4)cc3)n2)cc1 [NEOTETRAZOLIUM CHLORIDE] | 4.96 | 31.4
42 | 6.46 | [Cl-].c1ccc(-n2nc(-c3cccc4ccccc34)n[n+]2-c2ccccc2)cc1 | 5.62 | 6.9
43 | 6.49 | COc1ccc(-n2nc(-c3ccc(OCc4ccccc4)cc3)n[n+]2-c2ccccc2)cc1.[Cl-] | 5.05 | 28.1
44 | 6.54 | COc1ccc(-n2nc(-c3ccc(OCc4ccccc4)cc3)n[n+]2-c2cccc(Cl)c2)cc1.[Cl-] | 4.80 | 55.2
45 | 6.58 | [Cl-].c1ccc(COc2ccc(-n3nc(-c4ccc(-c5ccccc5)cc4)n[n+]3-c3ccccc3)cc2)cc1 | 5.77 | 6.5
46 | 6.59 | Fc1cccc(-[n+]2nc(-c3ccc(-c4ccccc4)cc3)nn2-c2ccccc2)c1.[Cl-] | 5.31 | 18.8
47 | 6.59 | COc1cc(-c2nn(-c3ccccc3)[n+](-c3ccccc3)n2)ccc1OCc1ccccc1.[Cl-] | 5.33 | 18.1
48 | 6.64 | [Cl-].c1ccc(-c2ccc(-c3nn(-c4ccccc4)[n+](-c4ccccc4)n3)cc2)cc1 | 5.15 | 30.4
49 | 6.64 | [Cl-].c1ccc(COc2ccc(-c3nn(-c4ccc(OCc5ccccc5)cc4)[n+](-c4ccccc4)n3)cc2)cc1 | 6.02 | 4.2
50 | 6.70 | [Cl-].c1ccc(COc2ccc(-n3nc(-c4ccccc4)n[n+]3-c3ccccc3)cc2)cc1 | 4.43 | 185
51 | 6.82 | [Cl-].c1ccc(-c2nn(-c3ccccc3)[n+](-c3cccc4ccccc34)n2)cc1 [TETRAZOLIUM VIOLET] | 4.82 | 100
52 | 6.85 | Fc1ccccc1-[n+]1nc(-c2ccc(OCc3ccccc3)cc2)nn1-c1ccccc1.[Cl-] | 5.10 | 57.1
53 | 6.94 | Clc1cccc(-[n+]2nc(-c3ccc(-c4ccccc4)cc3)nn2-c2ccccc2)c1.[Cl-] | 5.00 | 87
54 | 6.99 | [Cl-].c1ccc(COc2ccc(-c3nn(-c4ccccc4)[n+](-c4ccccc4)n3)cc2)cc1 | 5.38 | 40.8
55 | 7.00 | Clc1cccc(-[n+]2nc(-c3ccccc3)nn2-c2ccc(OCc3ccccc3)cc2)c1.[Cl-] | 4.85 | 140
